PMC7818638 (ACS Omega, 2021)
In brackets after ≈: the same amount, converted by molar mass.

Columns and labels:
HepG2 = test: Antiproliferative; assay type: cell-based; details: Homo sapiens, HepG2, read-out: HepG2 IC50 ± SD
Outline: (§1)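 Test compounds are screened by MTT assay against human hepatoblastoma HepG2 cells and murine BALB/3T3 fibroblasts, with doxorubicin as the reference drug. Dose–response curves are plotted from the results. IC50 is taken as the concentration needed to kill half the cell population. Values are the mean of three independent experiments.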

[1] = system: BALB/3T3 (murine fibroblast); test: Cytotoxicity toward normal cell line BALB/3T3, MTT assay; assay type: cell-based; details: for toxicity on the normal cell line (BALAB/3T3): statement in words; for IC50: Mus musculus, BALB/3T3, read-out: BALAB/3T3 IC50 ± SD
Outline: as §1

| Structure (SMILES) | IC50 (HepG2) [µg/mL] | toxicity on the normal cell line (BALAB/3T3) [1] | IC50 [1] [µg/mL] |
| --- | --- | --- | --- |
| Cc1c(-c2cc(-c3ccccc3)c(C#N)c(N)n2)nnn1-c1ccc(Br)cc1 [Compound 3, 2-Amino-6-(1-(4-bromophenyl)-5-methyl-1H-1,2,3-triazol-4-yl)-4-phenylnicotinonitrile] | 17.2 ± 0.83 (≈ 40 µM) |  |  |
| COc1cc(-c2cc(-c3nnn(-c4ccc(Br)cc4)c3C)nc(N)c2C#N)ccc1O [Compound 8, 2-Amino-6-(1-(4-bromophenyl)-5-methyl-1H-1,2,3-triazol-4-yl)-4-(4-hydroxy-3-methoxyphenyl)nicotinonitrile] | 9.65 ± 0.37 (≈ 20.2 µM) |  |  |
| Cc1c(-c2cc(-c3ccco3)c(C#N)c(N)n2)nnn1-c1ccc(Br)cc1 [Compound 9, 2-Amino-6-(1-(4-bromophenyl)-5-methyl-1H-1,2,3-triazol-4-yl)-4-(furan-2-yl)nicotinonitrile] | 11.15 ± 0.01 (≈ 26.5 µM) |  |  |
| CCOC(=O)c1c(-c2ccccc2)cc(-c2nnn(-c3ccc(Br)cc3)c2C)nc1N [Compound 10, Ethyl 2-Amino-6-(1-(4-bromophenyl)-5-methyl-1H-1,2,3-triazol-4-yl)-4-phenylnicotinate] | 23.2 ± 0.45 (≈ 48.6 µM) |  | 76.72 ± 0.24 (≈ 160 µM) |
| CCOC(=O)c1c(-c2ccc(OC)cc2)cc(-c2nnn(-c3ccc(Br)cc3)c2C)nc1N [Compound 11, Ethyl 2-Amino-6-(1-(4-bromophenyl)-5-methyl-1H-1,2,3-triazol-4-yl)-4-(4-methoxyphenyl)nicotinate] | 16.7 ± 0.83 (≈ 32.8 µM) |  |  |
| CCOC(=O)c1c(-c2ccc(O)c(OC)c2)cc(-c2nnn(-c3ccc(Br)cc3)c2C)nc1N [Compound 15, Ethyl 2-Amino-6-(1-(4-bromophenyl)-5-methyl-1H-1,2,3-triazol-4-yl)-4-(4-hydroxy-3-methoxyphenyl)nicotinate] | 11.3 ± 0.95 (≈ 21.6 µM) |  | 18.3 ± 1.81 (≈ 35 µM) |
| CCOC(=O)c1c(-c2ccco2)cc(-c2nnn(-c3ccc(Br)cc3)c2C)nc1N [Compound 16, Ethyl 2-Amino-6-(1-(4-bromophenyl)-5-methyl-1H-1,2,3-triazol-4-yl)-4-(furan-2-yl)nicotinate] | 13.24 ± 0.12 (≈ 28.3 µM) |  |  |
| COc1cccc2c1C(=O)c1c(O)c3c(c(O)c1C2=O)C[C@@](O)(C(=O)CO)C[C@@H]3O[C@H]1C[C@H](N)[C@H](O)[C@H](C)O1 [doxorubicin, reference compound] | 3.56 ± 0.46 (≈ 6.55 µM) |  |  |

Further lines, with some results ahead:

| IC50 (HepG2) [µg/mL] | Structure (SMILES) | toxicity on the normal cell line (BALAB/3T3) [1] | IC50 [1] [µg/mL] |
| --- | --- | --- | --- |
| 0.64 ± 0.14 (≈ 0.873 µM) | Cc1c(-c2cc(-c3cn(-c4ccccc4)nc3-c3nnn(-c4ccc(Br)cc4)c3C)c(C#N)c(N)n2)nnn1-c1ccc(Br)cc1 [Compound 6, 2-Amino-6-(1-(4-bromophenyl)-5-methyl-1H-1,2,3-triazol-4-yl)-4-(3-(1-(4-bromophenyl)-5-methyl-1H-1,2,3-triazol-4-yl)-1-phenyl-1H-pyrazol-4-yl)nicotinonitrile] | no toxicity |  |
| 1.08 ± 0.94 (≈ 1.54 µM) | Cc1c(-c2cc(-c3cn(-c4ccccc4)nc3-c3nnn(-c4cccc([N+](=O)[O-])c4)c3C)c(C#N)c(N)n2)nnn1-c1ccc(Br)cc1 [Compound 7, 2-Amino-6-(1-(4-bromophenyl)-5-methyl-1H-1,2,3-triazol-4-yl)-4-(3-(5-methyl-1-(3-nitrophenyl)-1H-1,2,3-triazol-4-yl)-1-phenyl-1H-pyrazol-4-yl)nicotinonitrile] | no toxicity |  |
| 6.24 ± 0.71 (≈ 8 µM) | CCOC(=O)c1c(-c2cn(-c3ccccc3)nc2-c2nnn(-c3ccc(Br)cc3)c2C)cc(-c2nnn(-c3ccc(Br)cc3)c2C)nc1N [Compound 13, Ethyl 2-Amino-6-(1-(4-bromophenyl)-5-methyl-1H-1,2,3-triazol-4-yl)-4-(3-(1-(4-bromophenyl)-5-methyl-1H-1,2,3-triazol-4-yl)-1-phenyl-1H-pyrazol-4-yl)nicotinate] |  | 61.24 ± 0.21 (≈ 78.5 µM) |
| 9.54 ± 0.05 (≈ 12.8 µM) | CCOC(=O)c1c(-c2cn(-c3ccccc3)nc2-c2nnn(-c3cccc([N+](=O)[O-])c3)c2C)cc(-c2nnn(-c3ccc(Br)cc3)c2C)nc1N [Compound 14, Ethyl 2-Amino-6-(1-(4-bromophenyl)-5-methyl-1H-1,2,3-triazol-4-yl)-4-(3-(5-methyl-1-(3-nitrophenyl)-1H-1,2,3-triazol-4-yl)-1-phenyl-1H-pyrazol-4-yl)nicotinate] |  |  |
